Assay outcomes as filed in PubChem.
Only some compounds are listed: those with a hit (about 4.6% of all), similar ones and a draw of the others.
TAAR1 ag: human TAAR1 agonism; 360,000 tested, 0.99% active; AID 624467; CHO RD-HGA16 TAAR1, Fluo-8 calcium fluorescence; vehicle wells 0%, saturating PEA agonist 100%; Q96RJ0; activation, % at 3 µM;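 active means activation above the mean activation of all test compounds in the run plus 3 SD, cut at about 38% in these data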
Target sequence (Q96RJ0 whole entry, looked up): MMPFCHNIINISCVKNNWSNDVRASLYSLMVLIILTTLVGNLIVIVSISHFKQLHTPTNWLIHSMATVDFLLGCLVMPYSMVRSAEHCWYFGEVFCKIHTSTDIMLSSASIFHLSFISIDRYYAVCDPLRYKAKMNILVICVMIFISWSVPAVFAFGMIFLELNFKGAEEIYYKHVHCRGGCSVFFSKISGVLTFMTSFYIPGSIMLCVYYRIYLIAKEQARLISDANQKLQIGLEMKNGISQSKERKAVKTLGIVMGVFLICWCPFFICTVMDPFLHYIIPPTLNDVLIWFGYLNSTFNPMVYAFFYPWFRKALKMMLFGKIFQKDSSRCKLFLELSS
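Test system: RD-HGA16 (CHO) cells co-expressing Gα16 and hTAAR1 | Doses: Single dose, 3 µM | Schedule: 17-24 h seeding, 75 min 37 °C dye, 30 min RT | Evaluation: % activation from peak over basal fluorescence ratio, DMSO-to-PEA scaled | Technique: Kinetic Fluo-8 calcium fluorescence | Benchmarks: Low control DMSO, high control PEA (EC100)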
OX1R antag-1: OX1R (human) antagonism; O43613; OX1R-expressing cells, FRET antagonist read-out; inhibition, % at 6.6 µM; 330,000 tested, 1.8% active; in the data active means inhibition mostly above about 38%, no sharp cut-off; inactive means mostly below about 40%
Target sequence (O43613 whole entry, looked up): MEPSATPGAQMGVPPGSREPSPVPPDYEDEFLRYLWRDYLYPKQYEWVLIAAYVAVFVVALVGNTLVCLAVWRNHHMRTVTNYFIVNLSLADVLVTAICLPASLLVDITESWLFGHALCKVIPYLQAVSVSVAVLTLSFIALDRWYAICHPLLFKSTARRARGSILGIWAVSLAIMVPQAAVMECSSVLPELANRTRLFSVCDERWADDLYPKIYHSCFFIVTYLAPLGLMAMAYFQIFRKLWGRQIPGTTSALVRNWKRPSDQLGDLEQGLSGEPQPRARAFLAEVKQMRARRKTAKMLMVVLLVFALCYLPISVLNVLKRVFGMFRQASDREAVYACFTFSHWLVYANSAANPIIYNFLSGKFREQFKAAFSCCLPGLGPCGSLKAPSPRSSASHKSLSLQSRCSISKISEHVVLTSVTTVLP
CHO parental Ca: counter-screen for OX1R antagonists: effect in parental CHO cells | parental CHO-K1, ATP-induced calcium, Fluo-8 fluorescence | inhibition, % at 5.6 µM | 330,000 tested, 0.63% active;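 active means inhibition above that plate's mean sample inhibition plus 3 SD, cut at about 26% in these data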
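Material: parental CHO cells / Compound: single nominal dose of 5.6 µM per compound / Signal: Fluo-8 fluorescence / Replicates: singlicate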
OX1R antag-2: human HCRTR1 antagonism; CHO/OX1R cells, Fluo-8 calcium fluorescence, orexin A; inhibition, % at 5 µM; 330,000 tested, 0.43% active; AID 434989;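 active means inhibition above its plate's threshold, mean inhibition of all tested compounds on the plate plus 3 SD, cut at about 37% in these data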
GPR7 antag: human neuropeptides B/W receptor 1 antagonism | inhibition, % at 4.4 µM | AID 1861 | GPR7-expressing cells, fluorescence antagonist assay | 290,000 tested, 1.1% active | P48145; in the data active means inhibition above about 16%, passing the limit was not always enough;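 further: cells stimulated with the agonist NPW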
TAAR1 antagonist: antagonists of human TAAR1; CHO RD-HGA16 TAAR1, Fluo-8 calcium fluorescence, antagonist; inhibition, % at 3 µM; 360,000 tested, 1.5% active; AID 624466;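 active means inhibition above a per-plate cutoff, the mean inhibition of test compounds on that plate plus 3 SD, cut at about 49% in these data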
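System: RD-HGA16 CHO cells with stable hTAAR1 and Gα16 | Probe or stimulus: EC80 β-phenethylamine stimulus | Dosing: 3 µM, single point | Times: Dye loading 75 min at 37 °C, then 30 min room temperature | Measured by: Fluo-8 calcium-sensitive fluorescence | Read-out basis: % inhibition of agonist calcium response | Replicates: n of 1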
TAAR1 nonsel count: counter-screen for TAAR1 antagonists: nonselective antagonists; shares compounds with TAAR1 antagonist; counterscreen cell line, calcium fluorescence, antagonist mode; inhibition, % at 3 µM; 2,400 tested, 77% active; AID 651780; in the data active means inhibition above about 22%;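 further: CHO-Ga16 host cells stimulated with ATP at an EC80 level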
TAAR1 ant conf: confirmation of human TAAR1 antagonists. 2,400 tested, 40% active. inhibition, % at 3 µM. shares compounds with TAAR1 antagonist. AID 651785. TAAR1-expressing cells, fluorescence antagonist read-out; in the data active means inhibition above about 49%;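 further: CHO-Ga16 host cells challenged with agonist PEA near its EC80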
Ga16 nonsel ag: counter-screen for TAAR1 antagonists: nonselective Ga16 agonists; Ga16-expressing cells, calcium fluorescence, agonist counterscreen; AID 651953; shares compounds with TAAR1 antagonist; activation, % at 3 µM; 2,400 tested, 18% active; in the data active means activation above about 12%
TAAR1 ag count: activates human TAAR1 in antagonist counter-screen | shares compounds with TAAR1 antagonist | hTAAR1 cell line, fluorescence activation, agonist mode | activation, % at 3 µM | 2,400 tested, 2% active; in the data active means activation above about 37%;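 further: CHO cells stably expressing TAAR1 with calcium dye readout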
Each line names hits and unclear results; the compound was inactive in the other large screens (follow-up assays come after a bar, where shown).

Cn1c(=O)c2c(nc(N/N=C/c3cccs3)n2C)n(C)c1=O	none
COc1ccccc1N(C)S(=O)(=O)c1ccc(C(=O)Nc2ccc(C(N)=O)cc2)cc1	TAAR1 antagonist 54 (no result: GPR7 antag) | TAAR1 nonsel count 24 | TAAR1 ant conf inactive | Ga16 nonsel ag inactive | TAAR1 ag count inactive
NS(=O)(=O)c1ccc(CNC(=O)c2cc(-c3cccs3)nc3ccccc23)cc1	TAAR1 antagonist 68.6 | TAAR1 nonsel count 35.5 | TAAR1 ant conf 51.0 | Ga16 nonsel ag inactive | TAAR1 ag count inactive
CN1CCc2c(c3ccccc3n2Cc2ccccc2)C1	none
COc1cc2cc(CCOC(=O)N3CCCCC3)oc(=O)c2cc1OC	none (no result: GPR7 antag)
CN(CC(=O)Nc1ccc(Cl)cc1)C(=O)c1cc(-c2cccs2)nn1-c1ccccc1	TAAR1 antagonist 66 (no result: GPR7 antag) | TAAR1 nonsel count 25 | TAAR1 ant conf inactive | Ga16 nonsel ag inactive | TAAR1 ag count inactive
O=C1N[C@@H](Cc2ccccc2)COC(=O)[C@H](Cc2ccc(F)cc2)CC/C=C/C[C@H]1CC(=O)N(CCO)Cc1ccccc1	TAAR1 antagonist 65.7 (no result: GPR7 antag) | TAAR1 nonsel count inactive | TAAR1 ant conf inactive | Ga16 nonsel ag inactive | TAAR1 ag count inactive
CCC(=O)c1ccc(OCC(=O)Nc2nc(-c3cccnc3)cs2)cc1	TAAR1 antagonist 74 (no result: GPR7 antag) | TAAR1 nonsel count 37 | TAAR1 ant conf 55 | Ga16 nonsel ag inactive | TAAR1 ag count inactive
O=C(Nc1cccc(NC(=O)c2ccc(-c3ccc(Br)cc3)o2)c1)c1ccccc1	none
CCOc1cc(N2CCOCC2)c(OCC)cc1NC(=O)CSc1nnc(N)s1	TAAR1 antagonist 100.1 (no result: GPR7 antag) | TAAR1 nonsel count inactive | TAAR1 ant conf inactive | Ga16 nonsel ag inactive | TAAR1 ag count inactive
COc1c(C)cc(S(=O)(=O)NCCN2CCOCC2)c(C)c1C	none
Cn1cc([C@@H]2C[C@H]3CN(C4CCCC4)C(=O)[C@]34CCCN24)c(-c2ccccc2)n1	none
O=C(NCCc1cccs1)C1CC(c2ccccc2F)=NO1 (stereo not given)	TAAR1 antagonist 74 (no result: GPR7 antag) | TAAR1 nonsel count inactive | TAAR1 ant conf 81 | Ga16 nonsel ag inactive | TAAR1 ag count 68
O=C(NCc1cccs1)c1cc(-c2cccs2)on1	none
CCc1nnc(NC(=O)CCC(=O)N2CCN(c3cccc(Cl)c3)CC2)s1	none
O=S(=O)(c1ccccc1)N1CCN(c2ncnc3sc(-c4ccccc4)cc23)CC1	none (no result: OX1R antag-1, CHO parental Ca, OX1R antag-2)
CC1(C(=O)NS(=O)(=O)c2cccc(Cl)c2)CCN1C(=O)C1(c2ccc(Cl)cc2)CCC1 (stereo not given)	none (no result: OX1R antag-1, CHO parental Ca, OX1R antag-2, GPR7 antag)
COCCNC(=S)N1CCN(c2nc(-c3ccc(F)cc3)cs2)CC1	none
COc1cc(C2c3c(oc4ccccc4c3=O)C(=O)N2c2nccs2)ccc1O (stereo not given)	none
CN(C)S(=O)(=O)c1cccc(C(=O)OCC(=O)c2ccc3c(c2)NC(=O)CO3)c1	TAAR1 antagonist 66 | TAAR1 nonsel count 28 | TAAR1 ant conf inactive | Ga16 nonsel ag 13 | TAAR1 ag count inactive
COc1cc(NC(=O)C(C)Oc2ccccc2)c(OC)cc1NC(=O)c1ccccc1 (stereo not given)	none (no result: TAAR1 ag, TAAR1 antagonist)
O=C(Cc1c(Cl)cccc1Cl)OCC(=O)N1CCOCC1	none (no result: GPR7 antag)
O=C1N[C@@H](Cc2ccccc2)COC(=O)[C@@H](Cc2ccc(F)cc2)CC/C=C/C[C@H]1CC(=O)N(CCO)Cc1ccccc1	TAAR1 antagonist 65.8 (no result: GPR7 antag) | TAAR1 nonsel count 30.5 | TAAR1 ant conf inactive | Ga16 nonsel ag inactive | TAAR1 ag count inactive
CCN(CC)C(=O)c1cccc(-c2csc(C(C)(O)c3ccc(OC)cc3)n2)c1 (stereo not given)	TAAR1 antagonist 86 (no result: OX1R antag-1, CHO parental Ca, OX1R antag-2, GPR7 antag) | TAAR1 nonsel count 40 | TAAR1 ant conf 60 | Ga16 nonsel ag 15 | TAAR1 ag count inactive
OCCNc1nc(Nc2cc(Cl)ccc2OC2CCCC2)nc(N2CCCC2)n1	TAAR1 antagonist 49.0 (no result: GPR7 antag) | TAAR1 nonsel count 21.9 | TAAR1 ant conf inactive | Ga16 nonsel ag inactive | TAAR1 ag count inactive
Cc1cccc(N(CC(=O)NC2CCCCC2)C(=O)CCC(=O)Nc2nccs2)c1	none
COc1ccc(OC)c2sc(N3CCc4ccccc4C3)nc12	none
COc1ccc(Nc2cc(C(=O)NCc3ccco3)c3ccccc3n2)c(OC)c1	TAAR1 antagonist 50.8 | TAAR1 nonsel count inactive | TAAR1 ant conf inactive | Ga16 nonsel ag inactive | TAAR1 ag count inactive
O=C1NC(Cc2ccccc2)c2nc3ccc(Cl)cc3c(=O)n2-c2cc3ccccc3cc21 (stereo not given)	none (no result: OX1R antag-1, CHO parental Ca, OX1R antag-2, GPR7 antag)
COc1ccccc1/C=C/C(=O)NC(=S)N(C)C1CCCCC1	TAAR1 antagonist 68.5 | TAAR1 nonsel count 33.0 | TAAR1 ant conf inactive | Ga16 nonsel ag inactive | TAAR1 ag count inactive
CCCCn1c(=O)n(CC(=O)NCc2ccc(C)cc2)c(=O)c2c1nc(CO)n2CCC	TAAR1 antagonist 50 | TAAR1 nonsel count 22 | TAAR1 ant conf inactive | Ga16 nonsel ag inactive | TAAR1 ag count inactive
Cc1ccc(NC(=O)CN(C)C(=O)Cn2cc(C(F)(F)F)cc(Cl)c2=O)cc1	none
CCN(CC(=O)Nc1c(F)cccc1F)C(=O)CSc1ccccc1	TAAR1 antagonist 97 (no result: GPR7 antag) | TAAR1 nonsel count inactive | TAAR1 ant conf inactive | Ga16 nonsel ag inactive | TAAR1 ag count inactive
Cc1nnc(SCC(=O)N(C)C2CCCCC2)n1C	none (no result: GPR7 antag)
COc1ccc(/C=N/Nc2nc(-c3cccnc3)nc3ccccc23)cc1OC	TAAR1 antagonist 71.8 | TAAR1 nonsel count 29.2 | TAAR1 ant conf 51.3 | Ga16 nonsel ag inactive | TAAR1 ag count inactive
Cc1cc(NC(=O)c2cccc([N+](=O)[O-])c2)no1	none
COc1ccc(CNC(=O)Cc2csc(NC(=O)Nc3ccccc3OC)n2)cc1	TAAR1 antagonist 56.3 (no result: GPR7 antag) | TAAR1 nonsel count inactive | TAAR1 ant conf inactive | Ga16 nonsel ag inactive | TAAR1 ag count inactive
CCOC(=O)c1c(C)[nH]c(C)c1C(=O)CSc1nc2ccccc2c(=O)n1-c1ccccc1C	TAAR1 antagonist 56.8 | TAAR1 nonsel count 26.0 | TAAR1 ant conf inactive | Ga16 nonsel ag inactive | TAAR1 ag count inactive
